According to ChEMBL document CHEMBL3751737, “Synthesis, antibacterial and cytotoxic activities of new biflorin-based hydrazones and oximes” (2016):
≈ marks a conversion by molar mass, not a printed value. Calls of active or inactive are those of the source. No cut-off for these calls is given here.

Tests used:
Format in all cases: functional
Staphylococcus aureus [1] = experiment: Antibacterial activity against Staphylococcus aureus ATCC 25923 after 24 hrs by broth microdilution method
Summary of the method: (§1)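 Broth microdilution in BHI following CLSI M100-S16. Strains were activated in BHI for 24 h at 35 ± 2 °C, adjusted to 0.5 McFarland, and diluted to a final inoculum of 5 x 10^5 CFU/mL. Samples were dissolved in water/DMSO and tested at final 512-8 µg/mL, in triplicate. Plates were incubated 24 h at 35 ± 2 °C, then 0.01% resazurin was added. MIC was the lowest concentration preventing the visual blue-to-red change. Amikacin, gentamicin and neomycin served as positive controls.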

Enterococcus faecalis = experiment: Antibacterial activity against Enterococcus faecalis ATCC 4083 after 24 hrs by broth microdilution method; summary of the method: as §1
Proteus vulgaris = experiment: Antibacterial activity against Proteus vulgaris ATCC 13315 after 24 hrs by broth microdilution method; summary of the method: as §1
Escherichia coli [2] = experiment: Antibacterial activity against Escherichia coli 27 after 24 hrs by broth microdilution method; summary of the method: as §1
Escherichia coli [3] = experiment: Antibacterial activity against Escherichia coli ATCC 10536 after 24 hrs by broth microdilution method; summary of the method: as §1
Staphylococcus aureus [4] = experiment: Antibacterial activity against Staphylococcus aureus 358 after 24 hrs by broth microdilution method; summary of the method: as §1
HCT-116 = experiment: (§2) Cytotoxicity against human HCT116 cells assessed as growth inhibition at 5 ug/ml after 72 hrs by MTT assay
Summary of the method: (§3)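 Cells were maintained in RPMI 1640 with 10% FBS and 1% antibiotic at 37 °C under 5% CO2. Samples were dissolved in DMSO and tested at a single 5 µg/mL for 72 h. Viability was read by MTT: 3 h incubation, formazan dissolved in DMSO, absorbance at 595 nm. Results were graded on an intensity scale.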

SF-295 = experiment: (§4) Cytotoxicity against human SF295 cells assessed as growth inhibition at 5 ug/ml after 72 hrs by MTT assay
Summary of the method: (§5)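 Cells were grown in RPMI 1640 with 10% FBS and 1% antibiotic at 37 °C under 5% CO2, and seeded at 0.1 x 10^6 cells/mL. Samples were dissolved in DMSO and tested at 5 µg/mL for 72 h. MTT was added for 3 h, the precipitate was dissolved in DMSO, and absorbance was read at 595 nm. Potential was rated on an intensity scale.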

OVCAR-8 = experiment: (§6) Cytotoxicity against human OVCAR8 cells assessed as growth inhibition at 5 ug/ml after 72 hrs by MTT assay; summary of the method: as §5
[5] = as §2; conditions: HCT-116, 72 h, read-out: GI; summary of the method: as §3
[6] = as §4; conditions: SF-295, 72 h, read-out: GI; summary of the method: as §5
[7] = as §6; conditions: OVCAR-8, 72 h, read-out: GI; summary of the method: as §5
Staphylococcus aureus [8] = experiment: Antibacterial activity against Staphylococcus aureus ATCC 12692 after 24 hrs by broth microdilution method; conditions: ATCC 12692, 24 h
Staphylococcus aureus [9] = experiment: Antibacterial activity against Staphylococcus aureus ATCC 12624 after 24 hrs by broth microdilution method; conditions: ATCC 12624, 24 h
Staphylococcus aureus [10] = experiment: Antibacterial activity against Staphylococcus aureus ATCC 6538 after 24 hrs by broth microdilution method; conditions: ATCC 6538, 24 h
Bacillus cereus = experiment: Antibacterial activity against Bacillus cereus ATCC 33018 after 24 hrs by broth microdilution method; conditions: ATCC 33018, 24 h
Escherichia coli [11] = experiment: Antibacterial activity against Escherichia coli ATCC 25922 after 24 hrs by broth microdilution method; conditions: ATCC 25922, 24 h
Pseudomonas aeruginosa = experiment: Antibacterial activity against Pseudomonas aeruginosa ATCC 15442 after 24 hrs by broth microdilution method; conditions: ATCC 15442, 24 h
Aeromonas caviae = experiment: Antibacterial activity against Aeromonas caviae ATCC 15468 after 24 hrs by broth microdilution method; conditions: ATCC 15468, 24 h
Klebsiella pneumoniae = experiment: Antibacterial activity against Klebsiella pneumoniae ATCC 10031 after 24 hrs by broth microdilution method; conditions: ATCC 10031, 24 h
Shigella flexneri = experiment: Antibacterial activity against Shigella flexneri ATCC 12022 after 24 hrs by broth microdilution method; conditions: ATCC 12022, 24 h
Vibrio cholerae = experiment: Antibacterial activity against Vibrio cholerae ATCC 15748 after 24 hrs by broth microdilution method; conditions: ATCC 15748, 24 h
Listeria monocytogenes = experiment: Antibacterial activity against Listeria monocytogenes ATCC 19117 after 24 hrs by broth microdilution method; conditions: ATCC 19117, 24 h
[12] = Staphylococcus aureus, 358, 24 h

| Compound | MIC (Staphylococcus aureus [1]; ATCC 25923, 24 h) [µg/mL] | MIC (Enterococcus faecalis; ATCC 4083, 24 h) [µg/mL] | MIC (Proteus vulgaris; ATCC 13315, 24 h) [µg/mL] | MIC (Escherichia coli [2]; Escherichia coli, 27, 24 h) [µg/mL] | MIC (Escherichia coli [3]; ATCC 10536, 24 h) [µg/mL] | MIC (Staphylococcus aureus [4]; [12]) [µg/mL] | growth inhibition (GI) (HCT-116) | growth inhibition (GI) (SF-295) | growth inhibition (GI) (OVCAR-8) | further results |
| --- | --- | --- | --- | --- | --- | --- | --- | --- | --- | --- |
| CCO/N=C1\C(=O)C(C)=C2OC=C(CCC=C(C)C)c3ccc(C)c1c32 | 32 (≈ 91.1 µM) | 16 (≈ 45.5 µM) | 512 (≈ 1460 µM) | 128 (≈ 364 µM) | 512 (≈ 1460 µM) | 64 (≈ 182 µM) | inactive | inactive | inactive | – |
| NCC1O[C@H](O[C@H]2[C@@H](O)[C@H](O[C@H]3[C@H](O)[C@@H](N)C[C@@H](N)[C@@H]3O[C@H]3O[C@H](CN)[C@@H](O)[C@H](O)[C@H]3N)O[C@@H]2CO)[C@H](N)[C@@H](O)[C@@H]1O (some centres not stated) | 32 (≈ 52.1 µM) | 128 (≈ 208 µM) | 512 (≈ 833 µM) | 128 (≈ 208 µM) | 512 (≈ 833 µM) | 32 (≈ 52.1 µM) | – | – | – | – |
| CC(C)=CCCC1=COC2=C(C)C(=O)C(=O)c3c(C)ccc1c32 | 64 (≈ 208 µM) | 32 (≈ 104 µM) | 16 (≈ 51.9 µM) | 256 (≈ 830 µM) | 128 (≈ 415 µM) | 128 (≈ 415 µM) | – | – | – | inhibition of growth at 5 µg/mL [5]: 75%; inhibition of growth at 5 µg/mL [6]: 75%; inhibition of growth at 5 µg/mL [7]: 75%; MIC (Staphylococcus aureus [8]): ≥ 1020 µg/mL; MIC (Staphylococcus aureus [9]): ≥ 1020 µg/mL; MIC (Staphylococcus aureus [10]): ≥ 1020 µg/mL; MIC (Bacillus cereus): ≥ 1020 µg/mL; MIC (Escherichia coli [11]): ≥ 1020 µg/mL; MIC (Pseudomonas aeruginosa): ≥ 1020 µg/mL; MIC (Aeromonas caviae): ≥ 1020 µg/mL; MIC (Klebsiella pneumoniae): ≥ 1020 µg/mL; MIC (Shigella flexneri): ≥ 1020 µg/mL; MIC (Vibrio cholerae): ≥ 1020 µg/mL; MIC (Listeria monocytogenes): ≥ 1020 µg/mL |
| GENTAMICIN | – | – | – | – | – | – | – | – | – | MIC (Staphylococcus aureus [1]): 32 µg/mL; MIC (Enterococcus faecalis): 32 µg/mL; MIC (Proteus vulgaris): 64 µg/mL; MIC (Escherichia coli [2]): 512 µg/mL; MIC (Escherichia coli [3]): 128 µg/mL; MIC (Staphylococcus aureus [4]): 8 µg/mL |
| CC(C)=CCCC1=COC2=C(C)C(=O)/C(=N\Nc3ccc([N+](=O)[O-])cc3[N+](=O)[O-])c3c(C)ccc1c32 | 512 (≈ 1050 µM) | 512 (≈ 1050 µM) | 512 (≈ 1050 µM) | ≥ 1020 | 512 (≈ 1050 µM) | 512 (≈ 1050 µM) | inactive | inactive | inactive | – |
| CC(C)=CCCC1=COC2=C(C)C(=O)/C(=N\O)c3c(C)ccc1c32 | 256 (≈ 792 µM) | 256 (≈ 792 µM) | 512 (≈ 1580 µM) | 512 (≈ 1580 µM) | ≥ 1020 | ≥ 1020 | inactive | inactive | inactive | – |
| CO/N=C1\C(=O)C(C)=C2OC=C(CCC=C(C)C)c3ccc(C)c1c32 | 32 (≈ 94.8 µM) | 32 (≈ 94.8 µM) | 64 (≈ 190 µM) | 128 (≈ 379 µM) | ≥ 1020 | 64 (≈ 190 µM) | inactive | inactive | inactive | – |
| CC(C)=CCCC1=COC2=C(C)C(=O)/C(=N\Nc3ccccc3)c3c(C)ccc1c32 | 256 (≈ 642 µM) | 512 (≈ 1280 µM) | ≥ 1020 | ≥ 1020 | ≥ 1020 | ≥ 1020 | inactive | inactive | inactive | – |
| NCC[C@H](O)C(=O)N[C@@H]1C[C@H](N)[C@@H](O[C@H]2O[C@H](CN)[C@@H](O)[C@H](O)[C@H]2O)[C@H](O)[C@H]1O[C@H]1O[C@H](CO)[C@@H](O)[C@H](N)[C@H]1O [AMIKACIN] | 256 (≈ 437 µM) | 256 (≈ 437 µM) | 512 (≈ 874 µM) | 128 (≈ 219 µM) | – | 256 (≈ 437 µM) | – | – | – | – |
